Laboratory results as given in ChEMBL document CHEMBL1165950, “Design and synthesis of new potent anticancer pyrazoles with high FLT3 kinase inhibitory selectivity” (Bioorg Med Chem, 2010).

Tests used:
Type in all cases: functional
[1] = test system: NCI-H226; assay: Growth inhibition of human NCI-H226 cells after 48 hrs by sulforhodamine B assay; conditions: NCI-H226, 48 h; for CC50: read-out: LC50 (the source's name)
How it was run: (§1)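 NCI 60-cell screen, five-dose mode. Cells grown in RPMI 1640 with 5% FBS and 2 mM L-glutamine and plated at 5000-40,000 cells/well according to doubling time. After 24 h preincubation, a Tz plate was TCA-fixed. Five concentrations (10-fold or 1/2 log dilutions) were applied for 48 h at 37 °C. SRB staining read at 515 nm. IC50 taken from [(Ti-Tz)/(C-Tz)]×100 = 50.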

[2] = Cytotoxicity against human […] cells assessed as cell growth at 10 uM after 48 hrs by sulforhodamine B assay; conditions: read-out: Activity
[3] = test system: SK-MEL-28; assay: Cytotoxicity against human SK-MEL-28 cells assessed as cell growth at 100 nM after 48 hrs by sulforhodamine B assay; conditions: SK-MEL-28, 48 h, read-out: Activity
[4] = test system: DU-145; assay: Cytotoxicity against human DU145 cells assessed as cell growth at 0.01 uM after 48 hrs by sulforhodamine B assay; conditions: DU-145, 48 h, read-out: Activity
[5] = test system: RXF 393; assay: Cytotoxicity against human RXF393 cells assessed as cell growth at 10 uM after 48 hrs by sulforhodamine B assay; conditions: RXF 393, 48 h, read-out: Activity
[6] = test system: SK-MEL-28; assay: Cytotoxicity against human SK-MEL-28 cells assessed as cell growth at 0.001 uM after 48 hrs by sulforhodamine B assay; conditions: SK-MEL-28, 48 h, read-out: Activity
[7] = test system: ACHN; assay: Cytotoxicity against human ACHN cells assessed as cell growth at 0.01 uM after 48 hrs by sulforhodamine B assay; conditions: read-out: Activity
[8] = test system: NCI-H226; assay: Cytotoxicity against human NCI-H226 cells assessed as cell growth at 10 uM after 48 hrs by sulforhodamine B assay; conditions: NCI-H226, 48 h, read-out: Activity
[9] = test system: HCC 2998; assay: Cytotoxicity against human HCC2998 cells assessed as cell growth at 10 uM after 48 hrs by sulforhodamine B assay; conditions: HCC 2998, 48 h, read-out: Activity
[10] = test system: NCI-H226; assay: Cytotoxicity against human NCI-H226 cells assessed as cell growth at 0.01 uM after 48 hrs by sulforhodamine B assay; conditions: NCI-H226, 48 h, read-out: Activity
[11] = test system: MCF7; assay: Cytotoxicity against human MCF7 cells assessed as cell growth at 100 nM after 48 hrs by sulforhodamine B assay; conditions: MCF7, 48 h, read-out: Activity
[12] = test system: MCF7; assay: Growth inhibition of human MCF7 cells after 48 hrs by sulforhodamine B assay; conditions: MCF7, 48 h; how it was run: as §1
[13] = test system: RXF 393; assay: Cytotoxicity against human RXF393 cells assessed as cell growth at 1 uM after 48 hrs by sulforhodamine B assay; conditions: RXF 393, 48 h, read-out: Activity
[14] = test system: HCC 2998; assay: Cytotoxicity against human HCC2998 cells assessed as cell growth at 100 nM after 48 hrs by sulforhodamine B assay; conditions: HCC 2998, 48 h, read-out: Activity
[15] = test system: 786-0; assay: Cytotoxicity against human 786-0 cells assessed as cell growth at 10 uM after 48 hrs by sulforhodamine B assay; conditions: 786-0, 48 h, read-out: Activity
[16] = test system: SR; assay: Cytotoxicity against human SR cells assessed as cell growth at 0.01 uM after 48 hrs by sulforhodamine B assay; conditions: read-out: Activity
[17] = test system: HCC 2998; assay: Cytotoxicity against human HCC2998 cells assessed as cell growth at 1 uM after 48 hrs by sulforhodamine B assay; conditions: HCC 2998, 48 h, read-out: Activity
[18] = test system: MCF7; assay: Cytotoxicity against human MCF7 cells assessed as cell growth at 1 uM after 48 hrs by sulforhodamine B assay; conditions: MCF7, 48 h, read-out: Activity
[19] = test system: SR; assay: Cytotoxicity against human SR cells assessed as cell growth at 0.001 uM after 48 hrs by sulforhodamine B assay; conditions: read-out: Activity
[20] = test system: SR; assay: Cytotoxicity against human SR cells assessed as cell growth at 100 nM after 48 hrs by sulforhodamine B assay; conditions: read-out: Activity
[21] = test system: HCT-116; assay: Cytotoxicity against human HCT116 cells assessed as cell growth at 100 nM after 48 hrs by sulforhodamine B assay; conditions: HCT-116, 48 h, read-out: Activity
[22] = test system: NCI-H460; assay: Cytotoxicity against human NCI-H460 cells assessed as cell growth at 1 uM after 48 hrs by sulforhodamine B assay; conditions: NCI-H460, 48 h, read-out: Activity
[23] = test system: SK-MEL-28; assay: Cytotoxicity against human SK-MEL-28 cells assessed as cell growth at 1 uM after 48 hrs by sulforhodamine B assay; conditions: SK-MEL-28, 48 h, read-out: Activity
[24] = test system: U-251; assay: Cytotoxicity against human U251 cells assessed as cell growth at 10 uM; conditions: read-out: Activity
How it was run: (§2)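 NCI-60 screen: cells grown in RPMI 1640 with 5% FBS and 2 mM L-glutamine, plated at 5000–40,000 cells/well according to doubling time, and preincubated 24 h at 37 °C, 5% CO2. The single 10 µM dose (DMSO stock) was added, then incubated 48 h. Cells were TCA-fixed and stained with 0.4% SRB, read at 515 nm, and growth % calculated against time-zero and control plates.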

[25] = test system: MCF7; assay: Cytotoxicity against human MCF7 cells assessed as cell growth at 0.001 uM after 48 hrs by sulforhodamine B assay; conditions: MCF7, 48 h, read-out: Activity
[26] = test system: NCI-H226; assay: Cytotoxicity against human NCI-H226 cells assessed as cell growth at 1 uM after 48 hrs by sulforhodamine B assay; conditions: NCI-H226, 48 h, read-out: Activity
[27] = test system: TK-10; assay: Growth inhibition of human TK10 cells after 48 hrs by sulforhodamine B assay; conditions: TK-10, 48 h; for CC50: read-out: LC50 (the source's name); how it was run: as §1
[28] = test system: KM12; assay: Cytotoxicity against human KM12 cells assessed as cell growth at 10 uM; conditions: read-out: Activity; how it was run: as §2
[29] = test system: RXF 393; assay: Cytotoxicity against human RXF393 cells assessed as cell growth at 0.001 uM after 48 hrs by sulforhodamine B assay; conditions: RXF 393, 48 h, read-out: Activity
[30] = test system: CAKI-1; assay: Cytotoxicity against human Caki1 cells assessed as cell growth at 1 uM after 48 hrs by sulforhodamine B assay; conditions: CAKI-1, 48 h, read-out: Activity
[31] = test system: HCC 2998; assay: Growth inhibition of human HCC2998 cells after 48 hrs by sulforhodamine B assay; conditions: HCC 2998, 48 h; for CC50: read-out: LC50 (the source's name); how it was run: as §1
[32] = test system: MDA-MB-435; assay: Cytotoxicity against human MDA-MB-435 cells assessed as cell growth at 0.01 uM after 48 hrs by sulforhodamine B assay; conditions: MDA-MB-435, 48 h, read-out: Activity
[33] = test system: HOP-92; assay: Cytotoxicity against human HOP92 cells assessed as cell growth at 10 uM; conditions: read-out: Activity
How it was run: (§3)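 Single-dose NCI-60 screen at 10 µM. Cells were grown in RPMI 1640 with 5% FBS and 2 mM L-glutamine, then treated for 48 h at 37 °C. Protein was measured by SRB staining with absorbance at 515 nm. Percentage growth was recorded, and inhibition percentage was calculated as 100 minus growth percentage.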

[34] = test system: CCRF-CEM; assay: Cytotoxicity against human CCRF-CEM cells assessed as cell growth at 10 uM; conditions: read-out: Activity; how it was run: as §3
[35] = Cytotoxicity against human […] cells assessed as cell growth at 10 uM; conditions: read-out: Activity; how it was run: as §2
[36] = test system: UO-31; assay: Cytotoxicity against human UO31 cells assessed as cell growth at 10 uM after 48 hrs by sulforhodamine B assay; conditions: UO-31, 48 h, read-out: Activity

COc1cc(C)cc(-c2nn(CC#N)cc2-c2ccnc(-c3ccc(N(C)C)cc3)c2)c1
GI50 [1]: 0.968 µM
TGI [1]: 127 µM
CC50 [1]: > 100 µM
growth at 10 µM [2]: -28%
growth at 0.1 µM [3]: 44%
growth at 0.01 µM [4]: 99%
growth at 10 µM [5]: -24%
growth at 0.001 µM [6]: 100%
growth at 0.01 µM [7]: 98%
growth at 10 µM [8]: -22%
growth at 10 µM [9]: -76%
growth at 0.01 µM [10]: 105%
growth at 0.1 µM [11]: 24%
GI50 [12]: 0.0664 µM
LC50 [12]: > 100 µM
TGI [12]: 22.7 µM
growth at 1 µM [13]: -21%
growth at 0.1 µM [14]: 20%
growth at 10 µM [15]: -36%
growth at 0.01 µM [16]: 97%
growth at 1 µM [17]: -51%
growth at 1 µM [18]: 7%
growth at 0.001 µM [19]: 96%
growth at 0.1 µM [20]: 26%
growth at 0.1 µM [21]: 11%
growth at 1 µM [22]: -27%
growth at 1 µM [23]: 45%
growth at 10 µM [24]: -9.99%
growth at 0.001 µM [25]: 104%
growth at 1 µM [26]: 3%
GI50 [27]: 0.101 µM
TGI [27]: 78.9 µM
CC50 [27]: > 100 µM
growth at 10 µM [28]: 7.15%
growth at 0.001 µM [29]: 105%
growth at 1 µM [30]: 4%
GI50 [31]: 0.455 µM
TGI [31]: 1.93 µM
CC50 [31]: 9.69 µM
growth at 0.01 µM [32]: 94%

COc1cc(C)cc(-c2nn(CC#N)cc2-c2ccc(-c3cccc(C(C)=O)c3)nc2)c1
GI50 [1]: 4.29 µM
TGI [1]: 82.3 µM
CC50 [1]: > 100 µM
growth at 10 µM [2]: -21%
growth at 0.1 µM [3]: 74%
growth at 0.01 µM [4]: 98%
growth at 10 µM [5]: -58%
growth at 0.001 µM [6]: 92%
growth at 10 µM [33]: 48.4%
growth at 0.01 µM [7]: 90%
growth at 10 µM [8]: -3%
growth at 10 µM [9]: -62%
growth at 0.01 µM [10]: 88%
growth at 0.1 µM [11]: 69%
GI50 [12]: 2.05 µM
LC50 [12]: > 100 µM
TGI [12]: 15.9 µM
growth at 1 µM [13]: -58%
growth at 0.1 µM [14]: 81%
growth at 0.01 µM [16]: 103%
growth at 1 µM [17]: -17%
growth at 1 µM [18]: 7%
growth at 0.001 µM [19]: 97%
growth at 0.1 µM [20]: 57%
growth at 10 µM [34]: 15.4%
growth at 0.1 µM [21]: 78%
growth at 1 µM [22]: -27%
growth at 1 µM [23]: 31%
growth at 10 µM [24]: 11.8%
growth at 10 µM [35]: 17.7%
growth at 0.001 µM [25]: 94%
growth at 1 µM [26]: 29%
growth at 10 µM [36]: -6%
GI50 [27]: 3.28 µM
TGI [27]: 11.5 µM
CC50 [27]: > 100 µM
growth at 10 µM [28]: 34.1%
growth at 0.001 µM [29]: 90%
GI50 [31]: 2.08 µM
TGI [31]: 6.77 µM
CC50 [31]: 54.4 µM
growth at 0.01 µM [32]: 94%
